The source of these data is ChEMBL document CHEMBL1132422, “Synthesis and evaluation of 2-amino-9-(1, 3-dihydroxy-2-propoxymethyl)- 6-fluoropurine mono- and diesters as potential prodrugs of ganciclovir” (J Med Chem, 1999).

Values after ≈ are worked out from the molar mass of the structure shown. Some results are limits rather than exact numbers.

Data set [1] relates to Rattus norvegicus. The data set can be described thus: Total amount of Ganciclovir recovered in the urine over a 48 hr period after an oral dose of 0.1 mmol/kg to male SD rat. The class given is functional. The gist of the method:
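Single oral dose of 0.1 mmol/kg given to two male Sprague-Dawley rats (200-250 g). Urine collected for 48 h in metabolic cages, and total ganciclovir measured by C18 reversed-phase HPLC.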

The nature of data set [2]: Compound was tested for its half life period at pH 6.0 using Sodium phosphate buffer. The class given is ADME. The gist of the method:
(§1)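 Compound incubated in buffer (HCl/NaCl at pH 1.2; sodium phosphate at pH 6.0, 7.4, 8.0), sampled and analysed by C18 reversed-phase HPLC. Gradient: 10 min 100% 0.1% phosphoric acid, 25 min linear to 45% of 80% MeCN/0.1% phosphoric acid, then 4 min isocratic, at 1 mL/min. UV detection at 245 nm. Half-life derived from remaining parent compound.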

Data set [3] concerns Human betaherpesvirus 5. The data set can be described thus: In vitro antiviral (HCMV-AD169) activity of the compound (Concentration required to reduce 50% of the plaques) determined by plaque reduction assay. The data set is classed as functional, cell-based. As to conditions: Human betaherpesvirus 5, AD169, HEL 299. The gist of the method:
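Confluent cells infected with about 50 PFU HCMV AD-169 per well, 1 h adsorption at 37 °C, 5% CO2. Inoculum replaced with EMEM containing 2% FBS, 1% methyl cellulose and compound at various concentrations. After 10 days, plaques fixed in methanol, stained with crystal violet and counted. EC50 from probit dose-response; quadruplicate, repeated twice.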

Data set [4] in a line: Compound was tested for solubility in water at 25 degree C. The class given is ADME. As to conditions: read-out: S. The gist of the method: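 Saturated aqueous solution of compound; UV absorbance at 245 nm compared against a standard curve to give solubility.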
Data set [5] is described as follows: Compound was tested for its half life period at pH 8.0 using Sodium phosphate buffer. The data set is classed as ADME. The method in brief: as §1
The nature of data set [6]: Compound was tested for its half life period at pH 1.2 using HCl/NaCl buffer. The class given is ADME. The gist of the method:
as §1

A short description of data set [7]: Compound was tested for its half life period at pH 7.4 using Sodium phosphate buffer. The class given is ADME. The gist of the method: as §1
Data set [8] relates to HEL 299. Briefly: In vitro cytotoxicity of the compound (Concentration required to reduce OD value by 50%) in human embryonic lung fibroblast(HEL 299) cells determined by MTT assay. The class given is functional. The method in brief: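 HEL 299 cells seeded at 1 × 10^4 cells/well in EMEM and grown 24 h, then exposed to compound at various concentrations for 4 days at 37 °C, 5% CO2. MTT added for 4 h, formazan dissolved in DMSO, OD read at 540 nm. CC50 from probit dose-response; quadruplicate, repeated twice.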

As for `CC(C)OCC(COC(C)C)OCn1cnc2cnc(N)nc21` [ROCICLOVIR], in data set [1], the “Ganciclovir recovered in urine over 48 h (% of dose)” value (“Ganciclovir recovered … (% of dose)” for short) was determined as 14%.
Regarding `Nc1nc(F)c2ncn(COC(CO)CO)c2n1`, the half-life was 107 days in data set [2], 30 days in data set [5], 62 min in data set [6] and 69 days in data set [7]. Further, in data set [3], the concentration giving a half-maximal response (EC50) is more than 100 µM. Further, the solubility in data set [4] was determined as 11300 µg/mL (≈ 43.9 mM). The “Ganciclovir recovered … (% of dose)” value in data set [1] was 8%. The CC50 in data set [8] was more than 100 µM.
For the compound `CC(C)C(=O)OCC(COC(=O)C(C)C)OCn1cnc2c(F)nc(N)nc21`, the half-life was 29 days in data set [2], 5 days in data set [5], 74 min in data set [6] and 7 days in data set [7]. In addition, in data set [3], the EC50 was more than 100 µM. The solubility in data set [4] was 400 µg/mL (≈ 1.01 mM). Moreover, the “Ganciclovir recovered … (% of dose)” value in data set [1] is 42%. Moreover, the CC50 in data set [8] is more than 100 µM.
Consider `CCCC(=O)OCC(CO)OCn1cnc2c(F)nc(N)nc21` (configuration not stated), for which the half-life in data set [2] was 51 days; in data set [5] it was 12 days; in data set [6], 69 min; in data set [7] it was 21 days. For the same compound, the EC50 in data set [3] is more than 100 µM. In addition, the solubility in data set [4] stood at 19400 µg/mL (≈ 59.3 mM). The “Ganciclovir recovered … (% of dose)” value in data set [1] is given as 41%. Also, the half-maximal cytotoxic concentration (CC50) in data set [8] is more than 100 µM.
Consider `CC(=O)OCC(COC(C)=O)OCn1cnc2c(F)nc(N)nc21`, for which the half-life in data set [2] is 30 days; in data set [5], 3 days; in data set [6] it was 62 min; in data set [7], 8 days. Also, the half-maximal effective concentration (EC50) in data set [3] is more than 100 µM. Further, in data set [4], the solubility turned out to be 4200 µg/mL (≈ 12.3 mM). Further, the “Ganciclovir recovered … (% of dose)” value in data set [1] was found to be 41%. This compound also had a CC50 in data set [8] of more than 100 µM.
For the compound `CC(C)C(=O)OCC(CO)OCn1cnc2c(F)nc(N)nc21` (configuration not stated), the half-life was 56 days in data set [2], 14 days in data set [5], 65 min in data set [6] and 32 days in data set [7]. For the same compound, in data set [3], the half-maximal effective concentration (EC50) is more than 100 µM. Besides, the solubility in data set [4] was found to be 5700 µg/mL (≈ 17.4 mM). The “Ganciclovir recovered … (% of dose)” value in data set [1] stood at 45%. Further, in data set [8], the cytotoxic concentration (CC50) was more than 100 µM.
As for `Nc1nc2c(ncn2COC(CO)CO)c(=O)[nH]1` [GANCICLOVIR], it took 0.63 µM to reach a half-maximal effect in data set [3] (EC50). For the same compound, the solubility in data set [4] was 4300 µg/mL (≈ 16.8 mM). Further, the “Ganciclovir recovered … (% of dose)” value in data set [1] was 3%. Also, the 50% cytotoxic concentration (CC50) in data set [8] was more than 100 µM.
Take `CCCC(=O)OCC(COC(=O)CCC)OCn1cnc2c(F)nc(N)nc21`: the half-life in data set [2] was 39 days; in data set [5] it was 4 days; in data set [6], 65 min; in data set [7], 11 days. Further, in data set [3], the EC50 was more than 100 µM. For the same compound, in data set [4], the solubility was determined as 600 µg/mL (≈ 1.51 mM). The “Ganciclovir recovered … (% of dose)” value in data set [1] is on record as 35%. Further, in data set [8], the CC50 is more than 100 µM.
As for `CCC(=O)OCC(COC(=O)CC)OCn1cnc2c(F)nc(N)nc21`, the half-life in data set [2] was 35 days; in data set [5], 2 days; in data set [6], 83 min; in data set [7] it was 7 days. The compound further displayed a concentration for a half-maximal effect (EC50) in data set [3] of more than 100 µM. Further, in data set [4], the solubility is 700 µg/mL (≈ 1.9 mM). Further, the “Ganciclovir recovered … (% of dose)” value in data set [1] is on record as 35%. Also, in data set [8], the half-maximal cytotoxic concentration (CC50) is more than 100 µM.
For `CCC(=O)OCC(CO)OCn1cnc2c(F)nc(N)nc21` (configuration not stated), the half-life is 37 days in data set [2], 7 days in data set [5], 60 min in data set [6] and 17 days in data set [7]. In data set [3], this compound yielded an EC50 of more than 100 µM. Moreover, the solubility in data set [4] was 19000 µg/mL (≈ 60.6 mM). The Dose in data set [1] came out at 39%. This compound also displayed a CC50 in data set [8] of more than 100 µM.
Turning to `CC(=O)OCC(CO)OCn1cnc2c(F)nc(N)nc21` (configuration not stated), the half-life in data set [2] was 56 days; in data set [5], 7 days; in data set [6], 61 min; in data set [7], 14 days. This compound also displayed a 50% effective concentration (EC50) in data set [3] of more than 100 µM. Moreover, in data set [4], the solubility is 44400 µg/mL (≈ 148 mM). In data set [1], the “Ganciclovir recovered … (% of dose)” value was found to be 29%. Further, the CC50 in data set [8] was more than 100 µM.
